Source: PubChem BioAssay
STAT3 inh: STAT3 signaling inhibition; AID 862; U3A cells, IL-6 STAT3-luciferase reporter, luminescence; host cell line lacks STAT1; inhibition, % at 5.5 µM; actives 0.89% (n = 190,000);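 active = inhibition above the mean inhibition across all screened compounds plus 3 SD, cut at about 44% in these data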
APP 5'UTR act: APP 5'UTR luciferase reporter activation; SH-SY5Y APP 5'UTR luciferase reporter, luminescence; zero percent = DMSO vehicle wells; activation, % at 2 µM; actives 1% (n = 190,000); AID 1276;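 active = activation above a set limit, based on mean plus 3 SD of controls, cut at about 140% in these data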
STAT3 activator: STAT3 signaling activation; actives 0.91% (n = 190,000); U3A cells, IL-6 STAT3-luciferase reporter, luminescence; 100% = signal with IL-6 EC80 alone; activation (% of control), % at 5.6 µM;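 active = activation above the screen-wide mean of compound activation plus 3 SD, cut at about 130% in these data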
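Material: human STAT1-deficient U3A cells with stable STAT3-luciferase reporter / Probe or stimulus: IL-6 stimulus at 33 ng/mL final / Schedule: 1 h compound pre-exposure, 6 h IL-6 stimulation, 37 °C / Technique: luminescence / Read-out basis: percent of IL-6-only median luminescence / Control set: IL-6-only high control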
STAT1 blocker: inhibitors of IFN-gamma induced STAT1 signaling; NIH 3T3 STAT1-luciferase reporter, luminescence; inhibition, % at 5.5 µM; actives 0.35% (n = 200,000); AID 920;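 active = inhibition above a set limit, the mean inhibition across all tested compounds plus 3 SD, cut at about 34% in these data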
NF-kB neuron act: NF-kB expression increase, human neuronal cells | NF-kB reporter expression; hits give high values | fold change at 12.5 µM | actives 1.6% (n = 190,000) | AID 1239; in the data active = fold change above about 3.3
STAT1 act: activators of IFN-gamma induced STAT1 signaling; NIH 3T3 STAT1-luciferase reporter, luminescence; 100% = IFN-gamma alone, no compound; activation (% of control), % at 5.5 µM; actives 2.6% (n = 200,000); AID 932;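 active = activation above the screen-wide mean activation plus 3 SD, cut at about 130% in these data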
Of the large screens only hits and unclear results are named; the others gave an inactive call; ! = not confirmed by another sample. Shown are actives, neighbours in structure and some others; about 5.1% of the full set was active somewhere.

CCOC(=O)Nc1nc2ccccc2s1	NF-kB neuron act 3.47
c1coc(CNc2nc(-c3cccs3)cs2)c1	none
COC(=O)c1ccccc1OCCOc1ccccc1C(=O)OC	none
O=C(Nc1nc2c(s1)CCCC2)c1cccnc1	NF-kB neuron act 4, STAT1 act 139
Cc1ccc(-c2nnc(N)o2)cc1	none
CCCCC1CC(CSc2ncn[nH]2)OC1=O (centres undefined)	none
COc1cccc(Nc2c3c(nc4c(-c5ccccc5)c(C)nn24)CCC3)c1	none
Cc1ccccc1N=CC1=C(O)c2ccccc2C1=O	STAT3 inh 99.2, APP 5'UTR act 140.3, STAT1 blocker 80.3
COc1ccccc1OCCNc1cc(N2CCCCC2)ccc1[N+](=O)[O-]	none
CCCCCCOC(=O)Sc1nc2ccccc2o1	NF-kB neuron act 4.06
O=C(NC12CC3CC(CC(C3)C1)C2)c1ccc(-c2ccc(Br)cc2)o1	STAT1 act 143.5
CCOC(=O)CSc1nc(-c2ccc3c(c2)OCO3)ccc1C#N	APP 5'UTR act 202
Cc1ccc2sc(-c3ccc(NC(=O)CCN4C(=O)c5ccccc5C4=O)cc3)nc2c1	APP 5'UTR act 161.8, STAT1 act 149.9
O=C(Nc1ccc(-c2nc3ncccc3o2)cc1)c1ccc(Br)o1	none
O=C(Cc1ccc(Cl)cc1)Nc1cc(S(=O)(=O)N2CCOCC2)ccc1N1CCCC1	none
C/C(=N\Nc1nccnc1Cl)c1ccc(F)cc1	STAT1 act 134.1
Cc1occc1C(=O)NCCCCc1ccccc1	none
O=C(Nc1ccc2nc(-c3cccnc3)[nH]c2c1)c1ccccc1F	none
Cc1ccc2nc(NCCO)nc(-c3ccccc3)c2c1	none
Cc1nc(-c2ccc(NC(=O)C3CCCCC3)cc2)cs1	APP 5'UTR act 167.4, NF-kB neuron act 3.51, STAT1 act 137.9
CC12CCC(C(=O)N(CSC(=S)N/N=C\c3ccccc3Cl)C1=O)C2(C)C (centres undefined)	none
CC(=O)c1ccc(NC(=O)c2noc3c2CCC3)cc1	STAT3 inh 66.5, APP 5'UTR act 138.3, STAT1 blocker 52.6, NF-kB neuron act 4.85
Fc1ccc(NC(=S)N/N=C/c2ccc(F)c(F)c2)c(F)c1	none
CCc1ccc(-c2nc(CCl)cs2)cc1	STAT1 act 147.4
C/C(=N\NC(=O)c1ccc(CN2CCOCC2)cc1)c1ccc([N+](=O)[O-])cc1	none
COC(=O)CSc1nc2cc(OC)ccc2cc1C#N	APP 5'UTR act 155, NF-kB neuron act 14, STAT1 act 142
O=C(CNC(=O)c1cccs1)OCC(=O)c1ccc(Cl)cc1	none
Cc1ccc(C(=O)Cn2c(C)cc(C)c(C#N)c2=O)cc1	none
Cc1ccc2nc(SCC(=O)c3c(N)n(C)c(=O)n(C)c3=O)[nH]c2c1	none
Nc1[nH]c(N=NC(=O)c2ccc(Cl)cc2)c2ccccc12	none
Cc1ccc(-c2nn(-c3ccccc3)cc2/C=C/C(=O)Nc2nccs2)cc1	none
Cc1cc(OCc2nc(-c3cccs3)no2)cc(C)c1Cl	none
COC(=O)[C@@]1(Cc2ccc(F)cc2)[C@H]2c3cc(C(=O)N(C)C)n(Cc4ccccn4)c3C[C@H]2CN1C(=O)c1ccccc1	none
CC(=O)NCCNC(=O)c1ccc(CSc2ccc(Cl)cc2)cc1	APP 5'UTR act 146.7, STAT1 act 141.6
Cc1nnc(NC(=O)CSc2ccccn2)s1	none
Cc1cc(O)c(/C=N/Nc2cccc(Cl)c2)c(=O)o1	none
CCOC(=O)N1CCN(C(=O)c2cc3sccc3n2C)CC1	none
CCOC(=O)C(C)On1c(-c2ccccc2)nc2ccc([N+](=O)[O-])cc21 (centres undefined)	STAT1 act 132.5
Clc1ccc(-c2noc(CN3CCCC3)n2)cc1	none
Brc1ccc(-c2ccc(/C=N/Nc3nc4ccccc4[nH]3)o2)cc1	STAT1 act 138.0
O=S(=O)(c1ccc(-c2csc(-c3cccnc3)n2)cc1)N1CCOCC1	none
O=C(Cc1c(F)cccc1Cl)Nc1nc2ccccc2s1	STAT1 act 135.3
CC(C)n1cc(/C=C2\NC(=O)N(c3cccc(Cl)c3)C2=O)c2ccccc21	none
Cc1sc2nc(SCC(=O)C(C)(C)C)n(Cc3ccco3)c(=O)c2c1C	none
O=C(CSc1ccc2nnc(-c3ccc(Cl)cc3)n2n1)N1CCCc2ccccc21	none
Cc1cc(-c2ccc(C(=O)O)s2)cnc1N	STAT1 act 129
Cc1oncc1-c1csc(-c2ccccc2)n1	STAT1 act 137.1
O=[N+]([O-])c1ccccc1N/N=C/c1c[nH]c2ccccc12	APP 5'UTR act 173.2, STAT3 activator 203.0, NF-kB neuron act 4.18, STAT1 act 151.1
CC(C)(C)c1ccc(-c2conc2N)cc1	NF-kB neuron act 4.96
CCCN(CC1CC1)C(=O)CCc1nnc(C(OC)c2ccccc2)o1 (centres undefined)	none
O=C(CSc1nnc(-c2cccnc2)n1-c1ccccc1)N1CCN(c2ccc(F)cc2)CC1	none
Cc1ccc(Nc2nc(C)cs2)cc1	APP 5'UTR act 199, STAT1 act 130
Cc1ccc(NC(=O)Nc2cc(C)on2)cc1	STAT1 act 130
COc1ccc(-c2ccc(=O)n(Cc3ccc([N+](=O)[O-])cc3)n2)cc1	STAT3 activator 133.7
Cc1cc(C)c(OCC(=O)Nc2ccccn2)c([N+](=O)[O-])c1	none
Oc1ccccc1N=Cc1ccc[nH]1	none
N#CCCn1nc(-c2ccccc2)cc1-n1c(C(F)(F)F)nc2ccccc21	none
COc1cc(NC(=O)CSc2nc3ccccc3cc2C)c(C(=O)O)cc1OC	NF-kB neuron act 8.72
CCOc1ccc(/C=C/C(=O)Nc2ccc(OC)cc2[N+](=O)[O-])cc1	none
CCC(CO)Nc1ncnc2c1cnn2-c1ccc(Cl)cc1 (centres undefined)	APP 5'UTR act 162.5, STAT1 act 146.8
Cc1ccc(C(=O)Nc2ccnc(-c3cccnc3)n2)cc1	none
Cc1ccccc1Cn1cc(S(=O)(=O)CC(=O)Nc2nccs2)c2ccccc21	none
Cc1cc(C(=O)CSc2nc3ccc(Cl)cc3[nH]2)c(C)n1C	none
COC(=O)C1=C(O)/C(=C\c2cc(C)n(-c3ccccc3C)c2C)N=C1C	none
Cc1ccc(SCc2cc(=O)n3ccsc3n2)c(C)c1	STAT1 act 134.2
Fc1ccc(/C=C/c2nnc(-c3cccs3)o2)cc1	NF-kB neuron act 4.17, STAT1 act 128.9
COc1ccc(C2=NN(C(C#N)c3ccc(OC)c(OC)c3)C(c3ccccc3)C2)cc1 (centres undefined)	APP 5'UTR act 155.1, NF-kB neuron act 6.13
COC(=O)c1sc2nc(-c3ccco3)ccc2c1N	APP 5'UTR act 161.7, STAT1 act 141.4
O=c1c2c(-c3cccs3)csc2ncn1-n1cccc1	STAT3 activator 135.6
Cc1cccc(-c2noc(-c3cc4ccccc4oc3=O)n2)c1	NF-kB neuron act 3.62
